# Shown are actives, neighbours in structure and some others; about 4.5% of the full set was active somewhere.
# GPR7 antag = human neuropeptides B/W receptor 1 antagonism; GPR7-expressing cells, fluorescence antagonist assay; 290,000 compounds, 1.1% hits; inhibition, % at 4.4 µM; AID 1861; P48145; in the data active = inhibition above about 16%, passing the limit was not always enough;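 also: cells stimulated with the agonist NPW; 0% = agonist with vehicle and 100% = vehicle without agonist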
# Target sequence (P48145 whole entry, looked up): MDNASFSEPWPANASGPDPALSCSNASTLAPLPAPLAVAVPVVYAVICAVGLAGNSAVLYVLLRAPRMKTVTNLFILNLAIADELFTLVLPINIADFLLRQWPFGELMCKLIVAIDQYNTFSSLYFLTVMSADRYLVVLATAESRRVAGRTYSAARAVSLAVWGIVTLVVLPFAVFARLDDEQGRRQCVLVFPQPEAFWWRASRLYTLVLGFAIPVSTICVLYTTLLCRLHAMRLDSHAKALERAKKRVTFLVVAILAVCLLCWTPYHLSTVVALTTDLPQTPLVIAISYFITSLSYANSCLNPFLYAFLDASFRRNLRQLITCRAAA
# CHO parental Ca = counter-screen for OX1R antagonists: effect in parental CHO cells. 330,000 compounds, 0.63% hits. inhibition, % at 5.6 µM. parental CHO-K1, ATP-induced calcium, Fluo-8 fluorescence. AID 463079;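 active = inhibition above that plate's mean sample inhibition plus 3 SD, cut at about 26% in these data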;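 also: 0% = ATP-challenged DMSO wells and 100% = DMSO wells without ATP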
#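 Assay system – parental CHO cells · Reagent – ATP stimulus · Detection – intracellular calcium via Fluo-8 no-wash fluorescent dye · Evaluation – percent inhibition of ATP-evoked calcium rise, normalized to controls · Controls – ATP wells versus no-ATP DMSO wells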
# TAAR1 antagonist = human TAAR1 antagonism; Q96RJ0; CHO RD-HGA16 TAAR1, Fluo-8 calcium fluorescence, antagonist; inhibition, % at 3 µM; 360,000 compounds, 1.5% hits; AID 624466;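 active = inhibition above a per-plate cutoff, the mean inhibition of test compounds on that plate plus 3 SD, cut at about 49% in these data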;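 also: 0% = DMSO plus EC80 beta-PEA response and 100% = DMSO alone without agonist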
# Target sequence (Q96RJ0 whole entry, looked up): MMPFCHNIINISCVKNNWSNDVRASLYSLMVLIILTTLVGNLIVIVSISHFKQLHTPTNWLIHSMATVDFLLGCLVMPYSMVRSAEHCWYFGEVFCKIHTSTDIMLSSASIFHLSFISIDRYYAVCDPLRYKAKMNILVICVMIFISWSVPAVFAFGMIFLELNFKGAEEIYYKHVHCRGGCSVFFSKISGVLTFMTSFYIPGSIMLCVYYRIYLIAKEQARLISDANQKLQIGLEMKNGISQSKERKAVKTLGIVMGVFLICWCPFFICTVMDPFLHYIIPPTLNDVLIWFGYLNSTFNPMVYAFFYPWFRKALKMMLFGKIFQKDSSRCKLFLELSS
#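 Material: CHO RD-HGA16 cells bearing hTAAR1; compound dosing: one-point dosing, 3 µM nominal final; schedule: dye loading 75 min at 37 °C, then 30 min room temperature; measured by: calcium fluorescence with Fluo-8; control set: vehicle and agonist controls; replication: n of 1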
# OX1R antag-1 = antagonists of human orexin 1 receptor. O43613. CHO/OX1R cells, Fluo-8 calcium fluorescence, orexin A. inhibition, % at 5 µM. 330,000 compounds, 0.43% hits;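 active = inhibition above its plate's threshold, mean inhibition of all tested compounds on the plate plus 3 SD, cut at about 37% in these data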;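 also: 0% = orexin A challenge wells and 100% = SB-334867-A antagonist wells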
# TAAR1 agonist = human TAAR1 agonism. Q96RJ0. CHO RD-HGA16 TAAR1, Fluo-8 calcium fluorescence; vehicle wells 0%, saturating PEA agonist 100%. activation, % at 3 µM. 360,000 compounds, 0.99% hits. AID 624467;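 active = activation above the mean activation of all test compounds in the run plus 3 SD, cut at about 38% in these data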
#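 test system = CHO RD-HGA16 cells carrying human TAAR1 plus Gα16 | schedule = 17-24 h seeding, 75 min 37 °C dye, 30 min RT | compound dosing = 3 µM single concentration | control set = DMSO and PEA EC100 | replicates = n 1 | signal = Fluo-8 fluorescence, 5 s baseline then 140 s kinetic read | measure = percent activation vs PEA EC100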
# OX1R antag-2 = antagonists of human orexin 1 receptor (OX1R) | 330,000 compounds, 1.8% hits | OX1R-expressing cells, FRET antagonist read-out | inhibition, % at 6.6 µM | O43613; in the data active = inhibition mostly above about 38%, no sharp cut-off; inactive = mostly below about 40%;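 also: 0% = agonist challenge alone and 100% = reference antagonist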
# An asterisk follows results filed as active; . = no result shown.
SMILES,GPR7 antag,CHO parental Ca,TAAR1 antagonist,OX1R antag-1,TAAR1 agonist,OX1R antag-2
C[C@@H]1CN([C@@H](C)CO)C(=O)c2cc(Br)cnc2O[C@H]1CN(C)C(=O)C1CC1,.,.,-16,.,3,.
Cc1ccc(-c2nc3ncccc3o2)cc1NC(=O)c1cc2ccccc2o1,-16,-8,13,-24,14,-2
CCCCc1c(-c2ccccc2OC)ncn1Cc1ccc(C)cc1,.,.,28,.,6,.
O=C(NCCN1CCN(Cc2ccccc2)CC1)Nc1cc(Cl)cc(Cl)c1,8,-2,23,-15,44*,5
Oc1ccc(C[C@H]2CNCCN2CCC23CC4CC(CC(C4)C2)C3)cc1,.,8,-13,9,36,21
CC(NC(=O)/C(C#N)=C/c1ccc(Cl)c([N+](=O)[O-])c1)c1ccccc1 (centres undefined),-10,-10,21,-28,39*,28
N#Cc1ccc(S(=O)(=O)N2CCCc3nc(-c4ccc(Br)cc4)ccc32)cc1,.,.,-6,.,2,.
c1ccc(C(c2ccccn2)c2ccccn2)cc1,-2,-2,13,-8,-1,21
O=c1[nH]nc(-c2ccc(NCCO)c([N+](=O)[O-])c2)c2ccccc12,-1,10,-1,-7,0,41*
Cc1csc(NC(=O)C2CCCO2)n1 (centres undefined),14*,2,-17,-11,5,7
O=C(CN1CCN(c2ccc(O)cc2)CC1)Nc1ccccc1C(=O)NCCc1ccccc1,.,-4,63*,-1,12,11
O=C(NCCCN1CCCCCC1)C1CCCN(S(=O)(=O)c2cccc3nsnc23)C1 (centres undefined),12,-8,-1,-36,1,26
NC(=O)c1c(N)[nH]c(C(=O)c2ccccc2)c1-c1ccc2c(c1)OCO2,.,.,-13,.,5,.
Cc1cc2c(Nc3ccccc3)ncnc2s1,0,-15,-3,-9,-3,23
O=C(Nc1nc2ccccc2[nH]1)c1cccc(Cl)c1,-12,-10,4,-21,0,20
COc1ccc(C2=NS(=O)(=O)N(C)C(C(=O)Nc3ccc(C(C)=O)cc3)=C2)cc1OC,-5,21,53*,-3,12,3
CC1CN(C(=S)NC(=O)c2ccc([N+](=O)[O-])cc2)CC(C)O1 (centres undefined),-4,-6,10,-11,1,120*
Cc1ccc(CNC(=O)COC(=O)c2cc3c(s2)CCC(C)C3)cc1 (centres undefined),0,-13,-15,-26,-1,8
O=c1cc(C(F)(F)F)[nH]c2c(C(F)(F)F)cccc12,-12,8,.,0,.,67*
Cc1ccc(N(CC(=O)NC(C)c2ccccc2)S(=O)(=O)c2c(C)noc2C)cc1 (centres undefined),-5,-20,-28,14,-2,52*
O=C(Cc1cccc(F)c1)N1CCOCC1,.,.,-12,.,3,.
CCOc1ccccc1-c1nc(-c2ccc(NC(=O)Cc3ccc(OC)cc3)cc2)no1,-10,4,-12,-5,5,22
COc1ccc(NC(=O)c2cc(-c3ccccc3)on2)cc1OC,-4,-11,5,-9,6,14
Cc1ccc(-c2nc(NCc3cccnc3)c3ccccc3n2)cc1,-4,-6,-4,-20,-2,12
CCOc1ccc(C(=O)OCC(=O)Nc2ccc(SC(F)F)cc2)cc1OCC,-9,25*,33,-6,2,8
SMILES,GPR7 antag,CHO parental Ca,TAAR1 antagonist,OX1R antag-1,TAAR1 agonist,OX1R antag-2
Cc1cc(C)c2c(=O)n(CC(=O)NCCCN3CCOCC3)sc2n1,3,-8,.,-11,.,10
C[C@@H]1COc2cc(NCCCN3CCOCC3)ccc2S(=O)(=O)N1,.,.,5,.,1,.
COCCNC(=O)CN(c1cc(C(F)(F)F)ccc1Cl)S(C)(=O)=O,19*,-6,-14,-4,13,21
O=S(=O)(Nc1ccc(F)cc1)c1ccc(S(=O)(=O)N2CCOCC2)cc1,.,-5,38,19,61*,5
CCCN(CCC)CCNC(=O)C1CCN(S(=O)(=O)c2cccc3nsnc23)CC1,-10,-5,-6,-6,0,43*
COc1ccc(C(=O)OCC(=O)Nc2sccc2C(N)=O)cc1[N+](=O)[O-],.,-16,55*,6,29,17
Cc1ccc(N/C(N)=N/c2nc(C)cc(N3CCCCC3)n2)c(C)c1,27*,9,24,-1,22,21
Cc1ccc(S(=O)(=O)NCC2CCC(C(=O)NCc3ccc4c(c3)OCO4)CC2)cc1 (centres undefined),-3,-2,-8,-4,8,14
Cc1cccc(C(=O)N2c3ccccc3C(=O)OC2c2ccc3c(c2)OCO3)c1 (centres undefined),-10,6,-3,-3,7,17
COc1ccc2c(c1OC)C(=O)N1c3ccccc3C(=O)N(c3ccccc3F)C21 (centres undefined),-3,-28,66*,-18,18,48
O=C(Nc1cccc(Cl)c1)Nc1nc(-c2ccccc2)cs1,-2,37*,-1,34,16,46
CNC(=O)c1c(NC(=O)c2cccc(C)c2)sc2c1CCC2,14,-20,-16,-18,3,44*
CCOc1ccccc1OCC(=O)OCC(=O)NNC(=O)c1ccc([N+](=O)[O-])cc1,-18,-11,-13,-4,2,55*
COc1cccc2nc3cc(C)c(C)cc3nc12,-7,-12,-16,-19,6,68*
CCC(=O)OCCn1c(=O)c2cc3c(=O)n(CCOC(=O)CC)c(=O)c3cc2c1=O,8,2,4,-2,1,19
COc1ccc(NC(=O)c2cc(-c3ccc(C)c(C)c3O)n[nH]2)cc1Cl,-21,24,29,0,5,50*
CC(=O)c1cccc(N(C(=O)c2ccccn2)C(C(=O)NC2CCCCC2)c2ccccc2)c1 (centres undefined),-3,-23,12,-29,-1,21

# Compound activity: PubChem BioAssay, The Scripps Research Institute Molecular Screening Center
